Results: ChEMBL document CHEMBL1157665, “Novel 4-thiazolidinone derivatives as potential antifungal and antibacterial drugs” (2010)
≈ marks a conversion by molar mass, not a printed value.

Columns and labels:
Aspergillus niger [1] = assay: Antifungal activity against Aspergillus niger ATCC 6275 after 72 hrs by serial sub-cultivation method; format: functional; details: ATCC 6275, 72 h
In short: (§1)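 MFC was found by serial sub-cultivation of 2 µl into plates holding 100 µl broth per well, then incubation 72 h at 28 °C. MFC is the lowest concentration with no visible growth, taken as 99.5% killing of the original inoculum. Spore inocula came from malt agar cultures washed with 0.85% saline and 0.1% Tween 80.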

Aspergillus versicolor [2] = assay: Antifungal activity against Aspergillus versicolor ATCC 11730 after 72 hrs by serial dilution method; format: functional; details: ATCC 11730, 72 h
In short: (§2)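 Fungi were kept on malt agar at 4 °C and sub-cultured monthly. Spores were washed off the agar with sterile 0.85% saline containing 0.1% Tween 80 (v/v). Modified microdilution in 96-well plates. MIC is the lowest concentration with no visible growth under the binocular microscope. Inoculum checked on malt agar for contamination and validity.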

Aspergillus versicolor [3] = assay: Antifungal activity against Aspergillus versicolor ATCC 11730 after 72 hrs by serial sub-cultivation method; format: functional; details: ATCC 11730, 72 h; in short: as §1
Aspergillus flavus [4] = assay: Antifungal activity against Aspergillus flavus ATCC 9643 after 72 hrs by serial dilution method; format: functional; details: ATCC 9643, 72 h; in short: as §2
Aspergillus flavus [5] = assay: Antifungal activity against Aspergillus flavus ATCC 9643 after 72 hrs by serial sub-cultivation method; format: functional; details: ATCC 9643, 72 h; in short: as §1
Fulvia fulva [6] = assay: Antifungal activity against Fulvia fulva TK 5318 after 72 hrs by serial dilution method; format: functional; details: TK 5318, 72 h; in short: as §2
Fulvia fulva [7] = assay: Antifungal activity against Fulvia fulva TK 5318 after 72 hrs by serial sub-cultivation method; format: functional; details: TK 5318, 72 h; in short: as §1
Bacillus cereus [8] = assay: Antibacterial activity against Bacillus cereus clinical isolate after 24 hrs; format: functional
In short: (§3)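 Broth microdilution MIC in 96-well plates. Compounds in LB broth with bacterial inoculum of 1.0 × 10^4 cfu per well, from suspensions adjusted with sterile saline to 1.0 × 10⁵ CFU/ml. Incubated 24 h at […] as printed. MIC taken as the lowest concentration with no visible growth under the binocular microscope. OD at 655 nm also read against blank. Streptomycin and ampicillin as positive controls. Duplicate, repeated three times.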

Bacillus cereus [9] = assay: Antibacterial activity against Bacillus cereus clinical isolate after 72 hrs by serial sub-cultivation method; format: functional
In short: (§4)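 MBC was found by serial sub-cultivation of 2 µl from the MIC wells into plates holding 100 µl broth per well, then incubation for 72 h. MBC is the lowest concentration with no visible growth, i.e. 99.5% killing of the original inoculum. Bacterial inoculum was 1.0 × 10^4 cfu per well in LB broth. Duplicate, repeated three times.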

Micrococcus flavus [10] = assay: Antibacterial activity against Micrococcus flavus ATCC 10240 after 24 hrs; format: functional; details: ATCC 10240, 24 h; in short: as §3
Micrococcus flavus [11] = assay: Antibacterial activity against Micrococcus flavus ATCC 10240 after 72 hrs by serial sub-cultivation method; format: functional; details: ATCC 10240, 72 h; in short: as §4
Staphylococcus aureus [12] = assay: Antibacterial activity against Staphylococcus aureus ATCC 6538 after 24 hrs; format: functional; details: ATCC 6538, 24 h; in short: as §3
Staphylococcus aureus [13] = assay: Antibacterial activity against Staphylococcus aureus ATCC 6538 after 72 hrs by serial sub-cultivation method; format: functional; details: ATCC 6538, 72 h; in short: as §4
Escherichia coli [14] = assay: Antibacterial activity against Escherichia coli ATCC 35210 after 24 hrs; format: functional; details: ATCC 35210, 24 h; in short: as §3
Escherichia coli [15] = assay: Antibacterial activity against Escherichia coli ATCC 35210 after 72 hrs by serial sub-cultivation method; format: functional; details: ATCC 35210, 72 h; in short: as §4
Pseudomonas aeruginosa [16] = assay: Antibacterial activity against Pseudomonas aeruginosa ATCC 27853 after 24 hrs; format: functional; details: ATCC 27853, 24 h; in short: as §3
Pseudomonas aeruginosa [17] = assay: Antibacterial activity against Pseudomonas aeruginosa ATCC 27853 after 72 hrs by serial sub-cultivation method; format: functional; details: ATCC 27853, 72 h; in short: as §4
Proteus mirabilis [18] = assay: Antibacterial activity against Proteus mirabilis after 24 hrs; format: functional; in short: as §3
Proteus mirabilis [19] = assay: Antibacterial activity against Proteus mirabilis after 72 hrs by serial sub-cultivation method; format: functional; in short: as §4
Salmonella typhimurium [20] = assay: Antibacterial activity against Salmonella Typhimurium ATCC 13311 after 24 hrs; format: functional, Salmonella enterica subsp. enterica serovar Typhimurium; details: Salmonella enterica, ATCC 13311, 24 h; in short: as §3
Salmonella typhimurium [21] = assay: Antibacterial activity against Salmonella Typhimurium ATCC 13311 after 72 hrs by serial sub-cultivation method; format: functional, Salmonella enterica subsp. enterica serovar Typhimurium; details: Salmonella enterica, ATCC 13311, 72 h; in short: as §4
Listeria monocytogenes [22] = assay: Antibacterial activity against Listeria monocytogenes NCTC 7973 after 24 hrs; format: functional; details: NCTC 7973, 24 h; in short: as §3
Listeria monocytogenes [23] = assay: Antibacterial activity against Listeria monocytogenes NCTC 7973 after 72 hrs by serial sub-cultivation method; format: functional; details: NCTC 7973, 72 h; in short: as §4
Talaromyces funiculosus [24] = assay: Antifungal activity against Penicillium funiculosum ATCC 36839 after 72 hrs by serial dilution method; format: functional; details: ATCC 36839, 72 h; in short: as §2
Talaromyces funiculosus [25] = assay: Antifungal activity against Penicillium funiculosum ATCC 36839 after 72 hrs by serial sub-cultivation method; format: functional; details: ATCC 36839, 72 h; in short: as §1
Penicillium ochrochloron [26] = assay: Antifungal activity against Penicillium ochrochloron ATCC 9112 after 72 hrs by serial dilution method; format: functional; details: ATCC 9112, 72 h; in short: as §2
Penicillium ochrochloron [27] = assay: Antifungal activity against Penicillium ochrochloron ATCC 9112 after 72 hrs by serial sub-cultivation method; format: functional; details: ATCC 9112, 72 h; in short: as §1
Trichoderma viride [28] = assay: Antifungal activity against Trichoderma viride IAM 5061 after 72 hrs by serial dilution method; format: functional; details: IAM 5061, 72 h; in short: as §2
Trichoderma viride [29] = assay: Antifungal activity against Trichoderma viride IAM 5061 after 72 hrs by serial sub-cultivation method; format: functional; details: IAM 5061, 72 h; in short: as §1
Aspergillus niger [30] = assay: Antifungal activity against Aspergillus niger ATCC 6275 after 72 hrs by serial dilution method; format: functional; details: ATCC 6275, 72 h; in short: as §2
Aspergillus fumigatus [31] = assay: Antifungal activity against Aspergillus fumigatus plant isolate after 72 hrs by serial dilution method
Aspergillus fumigatus [32] = assay: Antifungal activity against Aspergillus fumigatus plant isolate after 72 hrs by serial sub-cultivation method

| SMILES | MFC (Aspergillus niger [1]) | MIC (Aspergillus versicolor [2]) | MFC (Aspergillus versicolor [3]) | MIC (Aspergillus flavus [4]) | MFC (Aspergillus flavus [5]) | MIC (Fulvia fulva [6]) | MFC (Fulvia fulva [7]) | MIC (Bacillus cereus [8]) | MBC (Bacillus cereus [9]) | MIC (Micrococcus flavus [10]) | MBC (Micrococcus flavus [11]) | MIC (Staphylococcus aureus [12]) | MBC (Staphylococcus aureus [13]) | MIC (Escherichia coli [14]) | MBC (Escherichia coli [15]) | MIC (Pseudomonas aeruginosa [16]) | MBC (Pseudomonas aeruginosa [17]) | MIC (Proteus mirabilis [18]) | MBC (Proteus mirabilis [19]) | MIC (Salmonella typhimurium [20]) | other results |
| --- | --- | --- | --- | --- | --- | --- | --- | --- | --- | --- | --- | --- | --- | --- | --- | --- | --- | --- | --- | --- | --- |
| O=C1CS/C(=N/c2nc(C34CC5CC(CC(C5)C3)C4)cs2)N1 | 23.8 µM (≈ 7.94 µg/mL) | 23.8 µM (≈ 7.94 µg/mL) | 33.5 µM (≈ 11.2 µg/mL) | 17.9 µM (≈ 5.97 µg/mL) | 23.8 µM (≈ 7.94 µg/mL) | 6 µM (≈ 2 µg/mL) | 11.9 µM (≈ 3.97 µg/mL) | 17.9 µM (≈ 5.97 µg/mL) | 23.8 µM (≈ 7.94 µg/mL) | 23.8 µM (≈ 7.94 µg/mL) | 47.6 µM (≈ 15.9 µg/mL) | 23.8 µM (≈ 7.94 µg/mL) | 47.6 µM (≈ 15.9 µg/mL) | 23.8 µM (≈ 7.94 µg/mL) | 47.6 µM (≈ 15.9 µg/mL) | 17.9 µM (≈ 5.97 µg/mL) | 47.6 µM (≈ 15.9 µg/mL) | 47.6 µM (≈ 15.9 µg/mL) | 71.7 µM (≈ 23.9 µg/mL) | 23.8 µM (≈ 7.94 µg/mL) | MBC (Salmonella typhimurium [21]): 47.6 µM (≈ 15.9 µg/mL); MIC (Listeria monocytogenes [22]): 23.8 µM (≈ 7.94 µg/mL); MBC (Listeria monocytogenes [23]): 47.6 µM (≈ 15.9 µg/mL); MIC (Talaromyces funiculosus [24]): 17.9 µM (≈ 5.97 µg/mL); MFC (Talaromyces funiculosus [25]): 23.8 µM (≈ 7.94 µg/mL); MIC (Penicillium ochrochloron [26]): 6 µM (≈ 2 µg/mL); MFC (Penicillium ochrochloron [27]): 23.8 µM (≈ 7.94 µg/mL); MIC (Trichoderma viride [28]): 11.9 µM (≈ 3.97 µg/mL); MFC (Trichoderma viride [29]): 23.8 µM (≈ 7.94 µg/mL); MIC (Aspergillus niger [30]): 11.9 µM (≈ 3.97 µg/mL); MIC (Aspergillus fumigatus [31]): 11.9 µM (≈ 3.97 µg/mL); MFC (Aspergillus fumigatus [32]): 23.8 µM (≈ 7.94 µg/mL) |
| O=C1N/C(=N/c2nc(C34CC5CC(CC(C5)C3)C4)cs2)S/C1=C\c1ccc(O)cc1 | 22.9 µM (≈ 10 µg/mL) | 17.2 µM (≈ 7.53 µg/mL) | 22.9 µM (≈ 10 µg/mL) | 11.5 µM (≈ 5.03 µg/mL) | 22.9 µM (≈ 10 µg/mL) | 11.5 µM (≈ 5.03 µg/mL) | 22.9 µM (≈ 10 µg/mL) | 17.2 µM (≈ 7.53 µg/mL) | 22.9 µM (≈ 10 µg/mL) | 22.9 µM (≈ 10 µg/mL) | 45.8 µM (≈ 20 µg/mL) | 17.2 µM (≈ 7.53 µg/mL) | 45.8 µM (≈ 20 µg/mL) | 22.9 µM (≈ 10 µg/mL) | 45.8 µM (≈ 20 µg/mL) | 22.9 µM (≈ 10 µg/mL) | 45.8 µM (≈ 20 µg/mL) | 45.8 µM (≈ 20 µg/mL) | 68.7 µM (≈ 30.1 µg/mL) | 11.5 µM (≈ 5.03 µg/mL) | MBC (Salmonella typhimurium [21]): 17.2 µM (≈ 7.53 µg/mL); MIC (Listeria monocytogenes [22]): 22.9 µM (≈ 10 µg/mL); MBC (Listeria monocytogenes [23]): 45.8 µM (≈ 20 µg/mL); MIC (Talaromyces funiculosus [24]): 17.2 µM (≈ 7.53 µg/mL); MFC (Talaromyces funiculosus [25]): 22.9 µM (≈ 10 µg/mL); MIC (Penicillium ochrochloron [26]): 17.2 µM (≈ 7.53 µg/mL); MFC (Penicillium ochrochloron [27]): 22.9 µM (≈ 10 µg/mL); MIC (Trichoderma viride [28]): 11.5 µM (≈ 5.03 µg/mL); MFC (Trichoderma viride [29]): 22.9 µM (≈ 10 µg/mL); MIC (Aspergillus niger [30]): 11.5 µM (≈ 5.03 µg/mL); MIC (Aspergillus fumigatus [31]): 11.5 µM (≈ 5.03 µg/mL); MFC (Aspergillus fumigatus [32]): 22.9 µM (≈ 10 µg/mL) |
| COc1cc(/C=C2\S/C(=N\c3nc(C45CC6CC(CC(C6)C4)C5)cs3)NC2=O)cc(OC)c1O | 20.9 µM (≈ 10.4 µg/mL) | 15.7 µM (≈ 7.81 µg/mL) | 20.9 µM (≈ 10.4 µg/mL) | 10.5 µM (≈ 5.23 µg/mL) | 20.9 µM (≈ 10.4 µg/mL) | 5.2 µM (≈ 2.59 µg/mL) | 20.9 µM (≈ 10.4 µg/mL) | 20.9 µM (≈ 10.4 µg/mL) | 20.9 µM (≈ 10.4 µg/mL) | 10.5 µM (≈ 5.23 µg/mL) | 20.9 µM (≈ 10.4 µg/mL) | 10.5 µM (≈ 5.23 µg/mL) | 15.7 µM (≈ 7.81 µg/mL) | 20.9 µM (≈ 10.4 µg/mL) | 41.8 µM (≈ 20.8 µg/mL) | 15.7 µM (≈ 7.81 µg/mL) | 41.8 µM (≈ 20.8 µg/mL) | 41.8 µM (≈ 20.8 µg/mL) | 62.7 µM (≈ 31.2 µg/mL) | 10.5 µM (≈ 5.23 µg/mL) | MBC (Salmonella typhimurium [21]): 15.7 µM (≈ 7.81 µg/mL); MIC (Listeria monocytogenes [22]): 20.9 µM (≈ 10.4 µg/mL); MBC (Listeria monocytogenes [23]): 41.8 µM (≈ 20.8 µg/mL); MIC (Talaromyces funiculosus [24]): 10.5 µM (≈ 5.23 µg/mL); MFC (Talaromyces funiculosus [25]): 20.9 µM (≈ 10.4 µg/mL); MIC (Penicillium ochrochloron [26]): 5.2 µM (≈ 2.59 µg/mL); MFC (Penicillium ochrochloron [27]): 10.5 µM (≈ 5.23 µg/mL); MIC (Trichoderma viride [28]): 10.5 µM (≈ 5.23 µg/mL); MFC (Trichoderma viride [29]): 20.9 µM (≈ 10.4 µg/mL); MIC (Aspergillus niger [30]): 10.5 µM (≈ 5.23 µg/mL); MIC (Aspergillus fumigatus [31]): 15.7 µM (≈ 7.81 µg/mL); MFC (Aspergillus fumigatus [32]): 20.9 µM (≈ 10.4 µg/mL) |
